Assay results reported in PMC9302452 (ACS Bio & Med Chem Au, 2022).

Tests used:
[1] = tested on: ERRγ; assay: Real-time PCR, transcriptional level of ERRγ; format: cell-based; conditions: 5.0 μM, 24 h incubation
Procedure, shortened: (§1)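 mRNA was quantified by real-time PCR with SYBR Premix Ex Taq under optimised conditions. Gene expression was normalised to Gapdh as the reference gene.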

[2] = tested on: Errα-LKO mice; assay: Errα-LKO mice on HFD treated with compound; format: in vivo, mouse; conditions: 30 mg/kg body weight
Procedure, shortened: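 Liver-specific Errα knockout mice came from crossing Errα-floxed with albumin-Cre mice. They were fed HFD for 8 weeks, then gavaged daily for 4 weeks with test compound (30 mg/kg) or PBS vehicle diluted in 0.5% CMC-Na. For IGTT, overnight-fasted mice received 1.0 g/kg glucose i.p. For ITT, 6 h-fasted mice received 0.5 U/kg human insulin i.p. Tail-vein glucose was read by glucometer. Liver glucose uptake was also measured; n = 5.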

[3] = target: T1, ERRα (Homo sapiens, UniProt P11474); assay: Transient transfection mammalian two-hybrid reporter gene assay; conditions: 5.0 μM, 24 h incubation, heterologous cell-based reporter assay
T1 sequence (P11474 193-421 limits assumed): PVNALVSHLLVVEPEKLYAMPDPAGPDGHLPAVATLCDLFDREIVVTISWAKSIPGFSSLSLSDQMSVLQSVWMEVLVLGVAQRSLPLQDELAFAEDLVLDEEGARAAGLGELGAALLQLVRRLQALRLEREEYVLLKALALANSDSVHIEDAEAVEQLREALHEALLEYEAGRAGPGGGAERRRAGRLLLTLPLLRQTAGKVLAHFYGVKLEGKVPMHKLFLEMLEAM
T1 sequence (Q9UBK2 1-798 partner): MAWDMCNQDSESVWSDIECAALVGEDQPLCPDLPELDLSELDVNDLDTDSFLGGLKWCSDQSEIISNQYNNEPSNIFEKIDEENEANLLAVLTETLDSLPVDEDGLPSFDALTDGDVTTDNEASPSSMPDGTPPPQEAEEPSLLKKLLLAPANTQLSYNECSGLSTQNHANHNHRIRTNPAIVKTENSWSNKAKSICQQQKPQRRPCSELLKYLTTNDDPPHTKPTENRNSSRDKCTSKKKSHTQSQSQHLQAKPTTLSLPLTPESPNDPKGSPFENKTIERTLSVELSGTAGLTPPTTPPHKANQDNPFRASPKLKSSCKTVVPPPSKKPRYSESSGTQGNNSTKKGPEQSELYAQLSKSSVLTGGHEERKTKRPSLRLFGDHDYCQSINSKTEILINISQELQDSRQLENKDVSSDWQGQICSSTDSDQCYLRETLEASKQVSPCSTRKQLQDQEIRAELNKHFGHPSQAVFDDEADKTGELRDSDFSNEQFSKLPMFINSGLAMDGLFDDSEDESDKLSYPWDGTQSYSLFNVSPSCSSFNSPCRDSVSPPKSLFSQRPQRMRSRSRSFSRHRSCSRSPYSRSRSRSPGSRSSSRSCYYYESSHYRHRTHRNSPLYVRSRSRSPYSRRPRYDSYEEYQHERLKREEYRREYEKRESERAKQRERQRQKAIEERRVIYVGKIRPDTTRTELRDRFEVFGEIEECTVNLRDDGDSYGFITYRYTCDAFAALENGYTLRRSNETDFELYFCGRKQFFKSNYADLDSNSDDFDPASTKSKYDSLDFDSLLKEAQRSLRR
Procedure, shortened: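 HEK293T cells were seeded at 10,000/well in DMEM with 10% FBS. After 18–24 h they were lipofected with GAL4-DBD-ERRα-LBD (0.5 ng), pcDNA-PGC-1α (0.5 ng), pFR reporter (25 ng) and pRL-TK Renilla control (3.0 ng). Test compound was added at 5.0 μM 6 h post-transfection for a further 24 h, and firefly/Renilla luciferase was read by dual-luciferase assay.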

[4] = tested on: ERRβ; assay: Real-time PCR, transcriptional level of ERRβ; format: cell-based; conditions: 5.0 μM, 24 h incubation
Procedure, shortened: as §1

[5] = target: T2, ERRα (Homo sapiens, UniProt P11474); assay: AAB-Luc cells stably expressing ERRα luciferase reporter; format: cell-based
T2 sequence (P11474 1-423): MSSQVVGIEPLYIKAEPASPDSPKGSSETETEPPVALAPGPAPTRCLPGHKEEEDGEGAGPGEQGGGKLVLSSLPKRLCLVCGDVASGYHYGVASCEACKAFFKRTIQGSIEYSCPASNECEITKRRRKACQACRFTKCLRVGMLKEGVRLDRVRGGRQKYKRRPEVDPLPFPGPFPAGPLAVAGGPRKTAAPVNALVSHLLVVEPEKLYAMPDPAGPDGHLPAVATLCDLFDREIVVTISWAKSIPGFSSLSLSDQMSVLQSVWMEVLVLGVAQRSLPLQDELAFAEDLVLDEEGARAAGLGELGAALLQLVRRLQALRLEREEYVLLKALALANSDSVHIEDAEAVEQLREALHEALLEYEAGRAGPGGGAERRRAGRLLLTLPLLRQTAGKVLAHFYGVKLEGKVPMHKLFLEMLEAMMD
Procedure, shortened: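 HEK293T cells were stably transduced at MOI 7 with a lentiviral AAB-GFP-Luc reporter. AAB is the ERRα response element, and the vector carries GFP and luciferase markers. The ERRα luciferase reporter read-out was multiplexed with a cell-viability assay. Test compounds were screened in three independent experiments.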

[6] = tested on: HepG2-IR cells; assay: Glucose uptake assay in HepG2-IR cells; format: cell-based
Procedure, shortened: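 HepG2-IR cells were starved 2 h in serum-free medium, then washed in glucose-free KRPH buffer (HEPES, pH 7.4, 0.2% fatty-acid-free BSA). They were incubated 30 min in KRPH with 5.0 μM test compound, 5 mM D-glucose and 2-deoxy-D-[3H]glucose. After ice-cold PBS washes, cells were lysed in 0.5 M NaOH/0.1% SDS and neutralised with HCl. Uptake was read by liquid scintillation counting.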

[7] = tested on: HepG2-IR cells; assay: Fatty acid oxidation assay in HepG2-IR cells; format: cell-based
Procedure, shortened: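 Insulin-resistant HepG2 (HepG2-IR) cells were treated with test compound or vehicle for 24 h. They were then incubated 1.5 h at 37 °C with 0.2 mM L-carnitine and 200 μM [14C(U)]palmitate (0.1 μCi/mL), compound still present. Released CO2 was trapped on methylbenzylamine/methanol-soaked paper after acidifying with 6 M HCl. Acid-soluble products in the supernatant were also counted by scintillation. Values were normalised to protein (BCA) from parallel wells.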

[8] = tested on: ERRα target genes in HepG2-IR cells; assay: Expression of ERRα and target genes in HepG2-IR cells; format: cell-based
[9] = tested on: HFD-induced obese mice; assay: HFD-induced obese C57 mice, daily oral treatment for 4 weeks; format: in vivo, mouse
Procedure, shortened: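 C57 mice were made obese on HFD for 8 weeks; low-fat-diet mice served as controls. They were then gavaged daily for 4 weeks with test compound (10 or 30 mg/kg) or PBS vehicle diluted in 0.5% CMC-Na. Body weight and fasting glucose were tracked during dosing. Mice were fasted overnight and killed, and livers were taken for kit-based CS activity, mtDNA and SYBR qPCR (Gapdh reference); n = 5.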

[10] = Tissue distribution after oral administration; format: in vivo; conditions: male, SD, rat, 30 mg/kg
Procedure, shortened: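 Male SD animals received a single oral gavage of test compound at 30 mg/kg in 0.5% CMC-Na. Blood and tissues were collected at 0.25, 0.5, 2 and 4 h, with 3 animals per time point. Heparinised blood was centrifuged and plasma stored at −80 °C. Plasma and tissue concentrations were measured by LC/MS and expressed as tissue-to-plasma ratios.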

[11] = tested on: FFA-induced HepG2-IR cells; assay: Oil red O lipid accumulation, FFA-induced HepG2-IR cells; format: cell-based; conditions: palmitic acid (FFA) HepG2-IR, 10.0 μM, 48 h
Procedure, shortened: (§2)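 HepG2 steatosis models were induced two ways. Line 3 used DMEM with 10% FBS and 1% BSA plus palmitic (0.33 mM) and oleic (0.66 mM) acid, final 1.0 mM, for 24 h. Line 4 used high glucose and insulin. Cells received DMSO or 10.0 μM test compound for 48 h; Erra overexpression and shRNA knockdown served as controls. Cells were formaldehyde-fixed, stained with 0.5% oil red O in isopropanol for 30 min with hematoxylin counterstain, and lipid was quantified.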

[12] = tested on: ERRα-targeted genes MCAD, PDK4, ATP5β; assay: Quantitative real-time PCR of ERRα-targeted genes; format: cell-based
Procedure, shortened: as §1

[13] = target: T3, ERRα-LBD (Homo sapiens, UniProt P11474); assay: AlphaScreen assay, interaction of ERRα-LBD with PGC1α peptide; format: binding
T3 sequence (P11474 193-421 limits assumed): T1 sequence (P11474 193-421 limits assumed)
Procedure, shortened: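 AlphaScreen used a hexahistidine detection kit with 200 nM His-tagged ERRα-LBD and 50 nM biotinylated PGC1α cofactor peptide, plus donor and acceptor beads. Buffer was 50 mM MOPS, 50 mM NaF, 0.05 mM CHAPS and 0.1 mg/mL BSA at pH 7.4. Test compound was added as a serial dilution series, and EC50 was derived from enhancement of the LBD–peptide interaction.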

[14] = tested on: ERα; assay: Expression of other nuclear hormone receptors: ERα; format: cell-based; conditions: Figure S3
[15] = tested on: glucose/insulin-induced HepG2-IR cells; assay: Oil red O lipid accumulation, glucose/insulin-induced HepG2-IR cells; format: cell-based; conditions: high glucose/high insulin HepG2-IR, 10.0 μM, 48 h
Procedure, shortened: as §2

[16] = tested on: PPARγ; assay: Expression of other nuclear hormone receptors: PPARγ; format: cell-based; conditions: Figure S3
[17] = tested on: ERRα; assay: Real-time PCR, transcriptional level of ERRα; format: cell-based; conditions: 5.0 μM, 24 h incubation
Procedure, shortened: as §1

[18] = tested on: ERγ; assay: Expression of other nuclear hormone receptors: ERγ; format: cell-based; conditions: Figure S3
[19] = tested on: ERβ; assay: Expression of other nuclear hormone receptors: ERβ; format: cell-based; conditions: Figure S3
[20] = target: T2, ERRα; assay: Cellular thermal shift assay; format: cell-based; conditions: HepG2 cells, concentration as low as 1.0 μM
Procedure, shortened: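 HepG2 cells grown to ~90% confluence were exposed to DMSO or test compound (1.0 or 5.0 μM in fresh medium) for 4 h at 37 °C, 5% CO2. Cells were harvested, washed, resuspended in PBS, split into seven aliquots and heated at 48–60 °C for 3 min. They were then held 10 min at room temperature and freeze-thawed thrice in liquid nitrogen. Lysates were spun 30 min at 4 °C and soluble ERRα was assessed by SDS-PAGE/western blot.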

[21] = Pharmacokinetics in SD rats; format: in vivo, rat
Procedure, shortened: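 Male Sprague–Dawley rats were dosed with test compound i.v. at 2.0 mg/kg or by oral gavage at 10 mg/kg. The formulation was 5% DMSO/95% hydroxypropyl-β-cyclodextrin (20% w/v) at 1 mg/mL. Orbital-sinus blood was drawn into heparin at 5, 15 and 30 min and at 1, 2, 4, 6, 8 and 24 h. Plasma was stored at −80 °C and quantified by LC/MS, and PK parameters were calculated.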

[22] = 10 and 30 mg/kg/day oral, 4 weeks
[23] = abdominal adipose tissue/plasma
[24] = male, Sprague-Dawley, rat, plasma, po, 10 mg/kg

- EC50 [5]: 2700 nM
- Kp at 0.25 h [10, 23]: 7.4
- Kp at 0.5 h [10, 23]: 30.1
- Kp at 2 h [10, 23]: 22.8
- Kp at 4 h [10, 23]: 235
- Kp at 0.25 h ([10]; liver/plasma): 58.9
- Kp at 0.5 h ([10]; liver/plasma): 39.8
- Kp at 2 h ([10]; liver/plasma): 28.6
- Kp at 4 h ([10]; liver/plasma): 47.4
- EC50 [13]: 86 nM
- Expression of ERα [14]: not obviously affected
- Expression of PPARγ [16]: not obviously affected
- Expression of ERγ [18]: not obviously affected
- Expression of ERβ [19]: not obviously affected
- Maximum plasma concentration ([21]; SD rat, PO 10 mg/kg): 2.0 ± 0.45 µM
- F (oral bioavailability) ([21]; SD rat, PO 10 mg/kg vs IV 2 mg/kg, printed on the IV line of Table S1): 9.0%
- Cmax [21, 24]: 531 ± 120 ng/mL
- Tmax [21, 24]: 15 min
- AUC(0-inf) ([21]; male, Sprague-Dawley, rat, plasma, po, 10 mg/kg, AUC(0-∞), SD rat, PO 10 mg/kg): 383 ± 110 ng·h/mL
SMILES: COc1ccc2c(=O)n(C)c(-c3ccccc3)nc2c1 [Compound 7, 7-methoxy-3-methyl-2-phenyl quinazolin-4(3H)-one]
- Effect on transcriptional level of ERRγ [1]: did not display an obvious effect
- Effects on systemic and liver insulin resistance in Errα-LKO mice [2]: almost completely abolished
- ERRα-driven luciferase activity [3]: effectively improved the ERRα-driven luciferase activity
- Effect on transcriptional level of ERRβ [4]: did not display an obvious effect
- Glucose uptake [6]: significantly enhanced
- Fatty acid oxidation [7]: significantly enhanced
- Expression of ERRα target genes including Errα [8]: increased by the molecule in a dose-dependent manner
- Body weight [9, 22]: did not obviously affect body weight
- Glucose tolerance (IGTT) [9, 22]: improved glucose tolerance
- Insulin resistance (ITT) [9, 22]: improved glucose tolerance and insulin resistance
- Fasting glucose levels ([9]; 10 and 30 mg/kg/day oral, 4 weeks, vs vehicle): decreased fasting glucose levels
- Plasma FFA ([9]; HFD-elevated level): attenuated
- Plasma TC ([9]; HFD-elevated level): attenuated
- Plasma TG ([9]; HFD-elevated level): attenuated
- Plasma insulin ([9]; HFD-elevated level): attenuated
- Transcription of Errα and target genes (Pdk4, Atp5β, Pgc1α) in mouse liver ([9]; both 10 and 30 mg/kg): significantly elevated transcription
- Expression of FFA oxidation genes Mcad and Cpt1a in liver ([9]; compound-treated group): obviously enhanced
- Food intake ([9]; compound-treated vs PBS-fed mice): similar
- Serum ALT level ([9]; daily oral): dampened
- Serum AST level ([9]; daily oral): dampened
- Hepatic steatosis (Oil red O and HE staining) ([9]; daily oral, both 10 and 30 mg/kg): potently mitigated hepatic steatosis
- CS activity ([9]; liver): higher CS activity
- Copy number of mitochondrial DNA ([9]; liver): elevated
- Fatty acid oxidation ([9]; liver tissue): higher
- Protein levels of AOX1, Cytochrome C, SDH, CPT1A ([9]; liver, western blot): elevated
- Oxygen consumption ([9]; metabolic cage): elevated oxygen consumption
- Protein levels of ERRα, PDK4, MCAD, ATP5β in liver ([9]; western blot): significantly increased protein levels
- Akt signaling pathways in the liver (p-Akt/total Akt) ([9]; western blot of liver tissue): significantly sensitized Akt signaling pathways
- Lipid accumulation (oil red O) [11]: significantly alleviated lipid accumulation
- mRNA levels of ERRα downstream genes (MCAD, PDK4, ATP5β) [12]: dose-dependently elevated mRNA levels
- Lipid accumulation (oil red O) [15]: significantly alleviated lipid accumulation
- Elevation of transcriptional level of ERRα [17]: approximately 2.5 fold
- Thermal degradation of ERRα [20]: obviously inhibited thermal degradation of ERRα
